Assay results: article PMC5848258 (Clinical Infectious Diseases: An Official Publication of …, 2017)
Marks after values point to notes of the source that are not given here.

Experiments:
[1] = Solubility in aqueous media; type: physicochemical
HIV-1 subtype C = test: Change in plasma HIV-1 RNA, GSK3532795 monotherapy for 10 days; type: in vivo, human; settings: for Median of the maximum change from baseline in HIV-1 RNA / Median decline (baseline to day 11) in HIV-1 RNA: Part C
In short: (§1)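 HIV-1-infected adults aged 18–55 with plasma HIV-1 RNA ≥5000 copies/mL and CD4+ count ≥200 cells/µL, PI- and MI-naive, were randomized 4:1 to test compound or placebo, double-blind. Dosing was once daily by oral suspension after a ≥10-hour fast for 10 days: part A subtype B, 5–120 mg; part C subtype C, 40 or 120 mg. Plasma HIV-1 RNA was measured by real-time PCR at screening and on days 1–14, 17, 19 and 24–26.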

[2] = cited from earlier work
Safety assessments = type: in vivo, human; settings: for Any AE / Deaths / Discontinuations due to AE(s) / Grade 3–4 related AEs / Laboratory abnormalities (grade 3–4) / Serious AEs: Parts A/C
In short: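 Over the 10-day once-daily oral monotherapy (test compound or placebo, double-blind, fasted) and follow-up, staff recorded vital signs, physical examination, laboratory measurements, ECG and adverse events. Adverse events were coded with MedDRA version 17.1. Investigators graded their severity and their relationship to study drug.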

[3] = healthy subjects; ref Bristol-Myers Squibb, data on file; cited from earlier work
[4] = Plasma pharmacokinetics of GSK3532795, part C; type: in vivo, human; settings: for AUC / Cmax / Tmax: human, plasma, oral
In short: (§2)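 The test compound was given as monotherapy by oral suspension after a ≥10-hour fast, once daily for 10 days (part A subtype B, 5–120 mg; part C subtype C, 40 or 120 mg). Serial blood samples were taken on days 1 and 10, with troughs on days 2, 4, 6 and 8. Plasma levels were measured by validated LC/MS and analysed noncompartmentally. Dose proportionality was assessed with a power model on log exposure versus log dose.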

HIV-1 Gag = settings: in vitro, compared with BVM; cited from earlier work
[5] = Plasma pharmacokinetics of GSK3532795, part A; type: in vivo; settings: human, oral
In short: as §2

HIV-1 subtype B [6] = test: Change in plasma HIV-1 RNA, GSK3532795 monotherapy for 10 days; type: in vivo, human
In short: as §1

HIV-1 subtype B [7] = test: Exposure–response relationship; type: in vivo, human; settings: Part A
In short: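 Part A subjects received the test compound orally, fasted, once daily for 10 days. Plasma concentration at 24 hours on day 10 was measured by validated LC/MS. It was related to the maximum change from baseline in log10 HIV-1 RNA with a 3-parameter […] Emax model, Y = E0 + Emax*C/(EC50 + C).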

[8] = Plasma pharmacokinetics of GSK3532795, part B; type: in vivo, human; settings: for AUC increase compared with the same dose given as monotherapy: fed vs fasted monotherapy; for AUC / concentration at 24 h / Cmax / Tmax: human, plasma, oral; for AUC: AUCtau (%CV); for concentration at 24 h: C24 (%CV); for Cmax: Cmax (%CV); for Tmax: median (min–max)
In short: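 Male subtype B-infected subjects took the test compound (40 or 80 mg) once daily with atazanavir 400 mg, or with atazanavir/ritonavir 300 mg/100 mg. Dosing was open-label, as an oral suspension with breakfast, for 28 days. Serial samples were taken on days 1 and 10, with troughs on days 2, 4, 6 and 8. Plasma levels were measured by validated LC/MS and analysed noncompartmentally.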

HIV-1 = settings: cited from earlier work
[9] = Part B, fed, 40 mg + ATV 300 mg + RTV 100 mg QD
[10] = Part B, fed, 40 mg + ATV 400 mg QD
[11] = Part B, fed, 80 mg + ATV 400 mg QD

## C=C(C)[C@@H]1CC[C@]2(NCCN3CCS(=O)(=O)CC3)CC[C@]3(C)[C@H](CC[C@@H]4[C@@]5(C)CC=C(c6ccc(C(=O)O)cc6)C(C)(C)[C@@H]5CC[C@]43C)[C@@H]12 [GSK3532795]
[1]
  solubility: < 1 µg/mL
HIV-1 subtype C; 10 days of 40 mg or 120 mg QD monotherapy, subtype C–infected subjects with ≥1 of 3 Gag polymorphisms at baseline
  Decline in HIV-1 RNA: > 1 log10
HIV-1 subtype C; 40 mg QD
  Median of the maximum change from baseline in HIV-1 RNA: −1.35 log10 copies/mL
HIV-1 subtype C; 40 mg QD, observed after day 8
  Median decline (baseline to day 11) in HIV-1 RNA: > 1 log10 copies/mL
HIV-1 subtype C; 120 mg QD
  Median of the maximum change from baseline in HIV-1 RNA: −1.26 log10 copies/mL
HIV-1 subtype C; 120 mg QD, observed after day 10
  Median decline (baseline to day 11) in HIV-1 RNA: > 1 log10 copies/mL
[2]
  Human serum binding: 86%
Safety assessments; 5 mg QD (n=8)
  Any AE: 5 (62.5) n (%)
  Deaths: 0 n (%)
  Discontinuations due to AE(s): 0 n (%)
  Grade 3–4 related AEs: 0 n (%)
  Laboratory abnormalities (grade 3–4): 0 n (%)
  Serious AEs: 0 n (%)
Safety assessments; 10 mg QD (n=8)
  Any AE: 4 (50.0) n (%)
  Deaths: 0 n (%)
  Discontinuations due to AE(s): 0 n (%)
  Grade 3–4 related AEs: 0 n (%)
  Laboratory abnormalities (grade 3–4): 0 n (%)
  Serious AEs: 0 n (%)
Safety assessments; 20 mg QD (n=8)
  Any AE: 4 (50.0) n (%)
  Deaths: 0 n (%)
  Discontinuations due to AE(s): 0 n (%)
  Grade 3–4 related AEs: 0 n (%)
  Laboratory abnormalities (grade 3–4): 0 n (%)
  Serious AEs: 0 n (%)
Safety assessments; 40 mg QD (n=16)
  Any AE: 8 (50.0) n (%)
  Deaths: 0 n (%)
  Discontinuations due to AE(s): 0 n (%)
  Grade 3–4 related AEs: 0 n (%)
  Laboratory abnormalities (grade 3–4): 0 n (%)
  Serious AEs: 0 n (%)
Safety assessments; 80 mg QD (n=8)
  Any AE: 7 (87.5) n (%)
  Deaths: 0 n (%)
  Discontinuations due to AE(s): 0 n (%)
  Grade 3–4 related AEs: 0 n (%)
  Laboratory abnormalities (grade 3–4): 0 n (%)
  Serious AEs: 0 n (%)
Safety assessments; 120 mg QD (n=15)
  Any AE: 10 (66.6) n (%)
  Deaths: 0 n (%)
  Discontinuations due to AE(s): 0 n (%)
  Grade 3–4 related AEs: 0 n (%)
  Serious AEs: 0 n (%)
Safety assessments; 120 mg QD (n=15), grade 3 transient neutropenia reported as related to GSK3532795
  Laboratory abnormalities (grade 3–4): 1 (6.7)^c n (%)
Safety assessments; during GSK3532795 monotherapy
  Cases of hyperbilirubinemia: no cases
[3]
  Half-life (T1/2): approximately 35 hours
[4]; Part C, monotherapy, less than dose-proportional
  Increase in Cmax and AUCtau between 40 mg and 120 mg: ~ 2 fold
[4]; 40 mg
  AUC: 25600 ng·h/mL
  Cmax: 1560 ng/mL
  Tmax: 3 h
[4]; 120 mg
  AUC: 54000 ng·h/mL
  Cmax: 3380 ng/mL
  Tmax: 3 h
HIV-1 Gag
  Binding to HIV-1 Gag: binds reversibly to HIV-1 Gag with greater affinity than BVM
[5]
  Tmax: 3 h
  half-life: 30 to 35 h
[5]; 5 mg
  AUC: 2720 ng·h/mL
  Cmax: 171 ng/mL
  Tmax: 3 h
  concentration at 24 h: 81.6 ng/mL
  half-life: 32.7 h
[5]; 10 mg
  AUC: 5170 ng·h/mL
  Cmax: 337 ng/mL
  Tmax: 3 h
  concentration at 24 h: 139 ng/mL
  half-life: 33.1 h
[5]; 20 mg
  AUC: 11800 ng·h/mL
  Cmax: 705 ng/mL
  Tmax: 4 h
  concentration at 24 h: 326 ng/mL
  half-life: 29.7 h
[5]; 40 mg
  AUC: 23000 ng·h/mL
  Cmax: 1480 ng/mL
  Tmax: 3 h
  concentration at 24 h: 713 ng/mL
  half-life: 33.8 h
[5]; 80 mg
  AUC: 39300 ng·h/mL
  Cmax: 2470 ng/mL
  Tmax: 3 h
  concentration at 24 h: 1150 ng/mL
  half-life: 30 h
[5]; 120 mg
  AUC: 44200 ng·h/mL
  Cmax: 2810 ng/mL
  Tmax: 2.5 h
  concentration at 24 h: 1290 ng/mL
  half-life: 34.9 h
HIV-1 subtype B [6]; Part A, 20–120 mg QD dose groups
  Decline in HIV-1 RNA: > 1 log10
HIV-1 subtype B [6]; Part A, 40–120 mg QD dose groups
  Plateau of decline in HIV-1 RNA: approximately 1.64 log10 copies/mL
HIV-1 subtype B [6]; Part A, 40–120 mg QD, consistently from approximately day 7
  Median decline (baseline to day 11) in HIV-1 RNA: > 1 log10 copies/mL
HIV-1 subtype B [6]; Part A, 40–120 mg QD, in the presence of baseline Gag polymorphisms (n = 15)
  Range of median of the maximum decline in HIV-1 RNA: −1.43 to −1.98 log10 copies/mL
HIV-1 subtype B [6]; Part A, across all GSK3532795 groups (5–120 mg QD)
  Median of the maximum change in HIV-1 RNA from baseline to study discharge on day 24: −0.50 to −1.70 log10 copies/mL
HIV-1 subtype B [6]; following 10 days of monotherapy in subtype B–infected subjects
  Median maximum decline in HIV-1 RNA: 1.70 log10 copies/mL
HIV-1 subtype B [7]; Emax model
  Predicted maximum decline in HIV-1 RNA from baseline: approximately 1.7 log10 copies/mL
HIV-1 subtype B [7]; steady-state C24 vs maximum change in HIV-1 RNA
  C24 at which apparent response plateau was achieved: ≥ 500 ng/mL
[8]; GSK3532795 + ATV alone in the fed state
  Increase in exposures compared with the same dose given as monotherapy fasted: up to 50%
[8]; Part B, 40 mg + ATV alone
  AUC increase compared with the same dose given as monotherapy: approximately 40%
[8]; Part B, 80 mg + ATV alone
  AUC increase compared with the same dose given as monotherapy: ~50%
[8]; Part B, GSK3532795 40 mg
  Exposures higher with ATV/RTV relative to administration with ATV alone: ~ 10%
[8]; Part B, coadministered with ATV alone, fed
  Increase in exposures between 40 mg and 80 mg: ~ 2 fold
[8]; Part B, with ATV ± RTV in the fed state
  Tmax delay: 1 to 2 h
[8]; [9]
  AUC: 34200 ng·h/mL
  concentration at 24 h: 1160 ng/mL
  Cmax: 1850 ng/mL
  Tmax: 5 h
[8]; [10]
  AUC: 31400 ng·h/mL
  concentration at 24 h: 1100 ng/mL
  Cmax: 1670 ng/mL
  Tmax: 4.5 h
[8]; [11]
  AUC: 59900 ng·h/mL
  concentration at 24 h: 2010 ng/mL
  Cmax: 3160 ng/mL
  Tmax: 4.5 h
HIV-1
  EC50 shift in the presence of serum: 5.4 fold
HIV-1; in vitro studies
  Effect when combined with other antiretrovirals, including integrase inhibitors: additive

## C=C(C)[C@@H]1CC[C@]2(C(=O)O)CC[C@]3(C)[C@H](CC[C@@H]4[C@@]5(C)CC[C@H](OC(=O)CC(C)(C)C(=O)O)C(C)(C)[C@@H]5CC[C@]43C)[C@@H]12 [BVM, 3-o-(3’,3’-dimethylsuccinyl)betulinic acid, reference compound]
[2]
  Protein binding: > 99%
